ChEMBL document CHEMBL1123365, “Synthesis and opioid antagonist potencies of naltrexamine bivalent ligands with conformationally restricted spacers” (1986)

Legend:
Cavia porcellus [1] = species on record: Cavia porcellus; assay: Compound was tested for its antagonistic activity with morphine on the electrically stimulated guinea pig ileal longitudinal muscle (GPI).; assay type: functional, Muscle tissue
How it was run: (§1)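 Guinea pig ileal longitudinal muscle (GPI) strip. Each ligand at 5 nM was incubated with the tissue for 30 min before a morphine (μ-selective) concentration-response curve was run. The IC50 ratio is the morphine IC50 with antagonist divided by the control IC50 in the same preparation. Relative potency is the ratio relative to the monovalent reference ligand. Mean ± SE of three determinations.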

[2] = Ratio of IC50 of compound in presence of ethylketazocine (EK) on the electrically stimulated guinea pig ileal longitudinal muscle (GPI) to that of IC50 of control value; assay type: functional
How it was run: (§2)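 Guinea pig ileal longitudinal muscle (GPI) strip. Ligand at 5 nM was preincubated with the tissue for 30 min, then an ethylketazocine (κ-selective) concentration-response curve was run. The IC50 ratio is the EK IC50 with antagonist over the control EK IC50 in the same GPI preparation. Relative potency is expressed against the monovalent reference ligand. Mean ± SE, n = 3.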

[3] = Ratio of IC50 of compound in presence of morphine on the electrically stimulated guinea pig ileal longitudinal muscle (GPI) to that of IC50 of control value; assay type: functional; how it was run: as §1
Cavia porcellus [4] = species on record: Cavia porcellus; assay: Compound was tested for its antagonistic activity with ethylketazocine (EK) activity on the electrically stimulated guinea pig ileal longitudinal muscle (GPI).; assay type: functional, Muscle tissue; how it was run: as §2

`O=C(/C=C/C(=O)NCC(=O)NC1CCC2(O)C3Cc4ccc(O)c5c4C2(CCN3CC2CC2)C1O5)NCC(=O)NC1CCC2(O)C3Cc4ccc(O)c5c4C2(CCN3CC2CC2)C1O5` (stereo not given) gave a Relative potency (Cavia porcellus [1]) of 3.6, a Ratio [2] of 6.6 and a Ratio [3] of 8.2.
Compound `O=C(/C=C/C(=O)NCC(=O)NCC(=O)NC1CCC2(O)C3Cc4ccc(O)c5c4C2(CCN3CC2CC2)C1O5)NCC(=O)NCC(=O)NC1CCC2(O)C3Cc4ccc(O)c5c4C2(CCN3CC2CC2)C1O5` (stereo not given) has a Relative potency (Cavia porcellus [4]) of 13.1, a Relative potency (Cavia porcellus [1]) of 43 and a Ratio [2] of 19.6. For the same compound, the Ratio [3] was 100.
`O=C(/C=C/C(=O)NCC(=O)NCC(=O)NCC(=O)NCC(=O)NC1CCC2(O)C3Cc4ccc(O)c5c4C2(CCN3CC2CC2)C1O5)NCC(=O)NCC(=O)NCC(=O)NCC(=O)NC1CCC2(O)C3Cc4ccc(O)c5c4C2(CCN3CC2CC2)C1O5` (stereo not given) showed a Relative potency (Cavia porcellus [4]) of 2.2, a Relative potency (Cavia porcellus [1]) of 9.9 and a Ratio [2] of 3.3. For the same compound, the Ratio [3] was 22.7.
With `O=C(/C=C/C(=O)NC1CCC2(O)C3Cc4ccc(O)c5c4C2(CCN3CC2CC2)C1O5)NC1CCC2(O)C3Cc4ccc(O)c5c4C2(CCN3CC2CC2)C1O5` (stereo not given) the Relative potency (Cavia porcellus [4]) was 2.3, the Relative potency (Cavia porcellus [1]) was 2.1 and the Ratio [2] was 3.4. It also gave a Ratio [3] of 4.8.
